Bioassay records: PubChem, The Scripps Research Institute Molecular Screening Center
Compounds with a hit are over-represented: about 1.9% of the library has one in this group of screens.
LEDGF integ inh: blocks HIV-1 LEDGF/p75-dependent DNA integration. inhibition, % at 3.7 µM. 0.64% of 370,000 active. TR-FRET IN-LEDGF/p75 DNA integration, Eu/Cy5;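 active = inhibition above the screen-wide mean plus 3 SD, cut at about 13% in these data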;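 note: signal is the Cy5 over europium emission ratio at 671 and 618 nm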
Rin1 Abl inh: blocks binding of human Rin1 to Abl | inhibition, % at 7.35 µM | P00519+Q13671 | 0.4% of 360,000 active | TR-FRET Rin1/Abl binding, biochemical | AID 588664; in the data active = inhibition above about 5%, passing the limit was not always enough
TDP2 absorb: blocks human TDP2 phosphodiesterase activity. O95551. recombinant TDP2, T5PNP hydrolysis, p-nitrophenol absorbance 415 nm. inhibition, % at 12.8 µM. 0.34% of 370,000 active. AID 720702;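 active = inhibition above the mean of all tested compounds plus 3 SD, set per campaign, cut at about 25% in these data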
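System: recombinant human TDP2 / Amount: 120 nM TDP2 per well / Also added: 5 mM T5PNP chromogenic substrate / Doses: 12.8 µM single point, 1% DMSO / Incubation: 2 h at 37 °C / Detection: p-Nitrophenol epi absorbance / Evaluation: % inhibition relative to enzyme-containing and enzyme-free wells / Repeats: singlicate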
UHRF1 MBD2 ctr: UHRF1 methyl-DNA binding inhibition; inhibition, % at 4.4 µM; UHRF1 binding to methylated oligo, TR-FRET; Q96T88; 0.75% of 370,000 active; AID 687016; in the data active = inhibition above about 21%;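 note: UHRF1 SRA domain binding a hemimethylated CpG hairpin DNA probe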
MBD2 inh: inhibitors of human MBD2 binding to methylated oligonucleotide; 0.31% of 370,000 active; inhibition, % at 4.4 µM; AID 686964; Q9UBB5; TR-FRET; in the data active = inhibition above about 13%
Numbers stand for hits; - = inactive; . = no result shown.

SMILES	LEDGF integ inh	Rin1 Abl inh	TDP2 absorb	UHRF1 MBD2 ctr	MBD2 inh
O=[N+]([O-])c1ccc(/C=N/N=C/c2ccc([N+](=O)[O-])o2)o1	-	-	-	-	-
O=C(NCC1CCCO1)C1CCN(C2CCN(CCCC3CCCC3)CC2)CC1 (configuration not stated)	-	-	-	23	-
Cc1cc(NC(=O)CN2C(=O)NC(C)(c3ccccc3)C2=O)no1 (configuration not stated)	-	-	-	97	-
Cc1ccc(-c2nc3c(c(=O)[nH]c(=O)n3Cc3ccccc3)n2Cc2ccccc2)o1	-	-	-	-	-
CC(C)n1nc(C(=O)Nc2nc3ccccc3[nH]2)c2ccccc2c1=O	-	-	-	98	-
Cc1onc(-c2ccccc2)c1C(=O)NCCc1ccc(S(N)(=O)=O)cc1	-	-	-	-	-
CC(C)CCN1CCC(CN2C(=S)NC[C@@H]2Cc2ccccc2)CC1	-	-	-	-	-
O=C(NC1CCC1)c1ccc(C#CC2CC2)c[n+]1[O-]	-	.	-	-	-
COC(=O)COc1ccc(C(C2C(=O)CC(C)(C)CC2=O)C2C(=O)CC(C)(C)CC2=O)cc1	-	-	-	-	-
COC(=O)[C@]12C[C@H](CC(=O)NCc3ccc(C)o3)C(=O)N(Cc3ccco3)C1=C[C@H](C1CCCC1)O[C@@H]2C	-	.	-	-	-
C/C(=N\Nc1ccc(C(=O)O)cc1)c1ccc(Br)cc1	-	-	-	22	-
COC(=O)[C@]12C[C@H](CC(=O)N3CCN(C(=O)C4CC4)CC3)C(=O)N(Cc3ccc4c(c3)OCO4)C1=C[C@H](C(C)C)O[C@@H]2C1CC1	-	.	-	-	-
CC[C@]12c3[nH]c4ccccc4c3CCN1C(=O)C(CC(=O)NCCCN(C)C)C[C@@H]2C(=O)N1CCN(C(=O)c2ccco2)CC1 (some centres not stated)	-	-	-	-	-
CC(C)(C)N1Cc2nnn(Cc3ccccc3)c2-c2cc(F)ccc2S1(=O)=O	-	.	-	-	-
O=C(CCl)Oc1ccc2occ(C(=O)c3cccs3)c2c1	-	-	-	28.8	-
O=C(O)CCN=Cc1c(O)c2ccccc2oc1=O	-	-	-	-	-
CN(C(=O)COC(=O)c1ccc(=O)n(Cc2ccccc2)n1)C1CCCCC1	-	-	-	-	-
COC[C@H]1CCCN1c1ccc2c(c1)O[C@@H]1CCN(C1)S2(=O)=O	-	.	-	-	-
O=C(CN1CCCCCCC1)Nc1cc(Cl)cc(Cl)c1	-	-	-	57	-
COc1cc(/C=N/NC(=O)CSc2ccccn2)ccc1O	-	-	-	-	-
O=C(CSc1nnc(-c2ccccc2)n1-c1ccc(Cl)cc1)Nc1ccc(OCc2ccccc2)cc1	-	.	-	-	-
CC(=O)Oc1ccc2occ(C(=O)c3cccs3)c2c1	-	-	-	-	-
Cc1cc(C(=O)COC(=O)CC2Sc3ccccc3NC2=O)c(C)n1-c1cccc(C(F)(F)F)c1 (configuration not stated)	-	-	-	-	-
COc1ccc(C)c2sc(N3CCCC3)nc12	-	-	-	25	-
CCCCCCCC(=O)Nc1cc(C(=O)NCCC)ccc1N1CCC2(CC1)CC(c1ccccc1)=NO2	-	-	-	21	-
SMILES	LEDGF integ inh	Rin1 Abl inh	TDP2 absorb	UHRF1 MBD2 ctr	MBD2 inh
Cc1cc(C(=O)N/N=C/c2cccc(OC(=O)c3cccc(Br)c3)c2)n[nH]1	-	-	-	-	-
CC(C)(C)c1ccc(S(=O)(=O)N2CCCC(C(=O)N3CCN(Cc4ccccc4)CC3)C2)cc1 (configuration not stated)	-	.	-	-	-
O=S(=O)(Nc1ccc(-c2ccc3nncn3n2)cc1)c1cccc(F)c1	-	-	-	24	-
COc1cc2c(cc1OC)C(=O)Cc1ccc3c(c1CN(C)CC2)OCO3	-	-	-	-	-
CCCCNc1ccc2c(c1)OC[C@H](CC(C)C)NS2(=O)=O	-	.	-	-	-
CCCCCn1c(=O)[nH]c2cc(C(=O)NCc3ccc4c(c3)OCO4)ccc2c1=O	-	-	-	30	-
COc1ccc(C2(c3ccc(OC)cc3)NC(=O)N(CC(=O)Nc3ccc(C(N)=O)cc3)C2=O)cc1	-	-	-	42	-
C[C@@H]1CN([C@H](C)CO)C(=O)c2cc(C#CC3CCCCC3)cnc2O[C@H]1CN(C)Cc1cccnc1	-	-	-	23	-
Cc1cc(C)c(NS(=O)(=O)c2ccc3c(c2)oc(=O)n3C)c(C)c1	-	-	-	39	-
